Measurements: ChEMBL document CHEMBL1157948, “Triterpenoids from the resin of Styrax tonkinensis and their antiproliferative and differentiation effects in human leukemia HL-60 cells” (2006)

Tests used:
Type in all cases: functional
[1] = tested on: HL-60; assay: Induction of cell differentiation of human HL60 cells after 3 days by NBT reduction method; parameters: concentration or dose not given beside the values
Procedure, shortened: (§1)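 HL-60 cells in RPMI-1640 with 10% heat-inactivated FBS, seeded at 1 × 10⁵ cells/mL in log phase and treated 3 days at nontoxic concentrations. Differentiation scored by NBT reduction as percentage of NBT-positive cells among 200 counted; mean ± SE of three independent experiments.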

[2] = tested on: HL-60; assay: Growth inhibition of human HL60 cells after 3 days by trypan blue method
Procedure, shortened: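 HL-60 cells grown in RPMI-1640 with 10% heat-inactivated FBS, 1 mM L-glutamine, penicillin/streptomycin. Log-phase cells seeded at 1 × 10⁵ cells/mL and exposed to a range of concentrations for 3 days, in triplicate. Total cells counted on a hemocytometer, with trypan blue marking nonviable cells. Growth inhibition taken relative to untreated control; IG₅₀ from regression of concentration-response data; mean ± SE of three independent experiments.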

[3] = tested on: HL-60; assay: Induction of cell differentiation of human HL60 cells at 100 uM after 3 days by NBT reduction method; procedure, shortened: as §1

Row | Structure (SMILES) | Activity [1] [%] | IG50 [2] [µM] | Activity [3] [%]
1 | CC1(C)CC[C@]2(C(=O)O)CC[C@]3(C)C(=CC[C@@H]4[C@@]5(C)CCC(=O)C(C)(C)[C@@H]5[C@H](O)C[C@]43C)[C@@H]2C1 | <10 | 14.2 | 
2 | CC1(C)CC[C@]2(C(=O)O)CC[C@]3(C)C(=CC[C@@H]4[C@@]5(C)CCC(=O)C(C)(C)[C@@H]5CC[C@]43C)[C@@H]2[C@@H]1O | <10 | 41 | 
3 | CC1(C)CC[C@]2(C(=O)O)CC[C@]3(C)C(=CC(=O)[C@@H]4[C@@]5(C)CC[C@H](O)C(C)(C)[C@@H]5[C@H](O)C[C@]43C)[C@@H]2C1 |  | 99.4 | 44
4 | CC1(C)CC[C@]23CC[C@]4(C)[C@@H](C(=O)C[C@@H]5[C@@]6(C)CC[C@H](O)C(C)(C)[C@@H]6CC[C@]54C)[C@@H]2[C@H]1OC3=O | <10 | 51.2 | 
5 | CC1(C)CC[C@@]23CC[C@]4(C)[C@@](OC2=O)([C@@H]3C1)[C@H]1O[C@H]1[C@@H]1[C@@]2(C)CCC(=O)C(C)(C)[C@@H]2[C@H](O)C[C@]14C | <10 | 41.8 | 
6 | CC1(C)CC[C@@]23CC[C@]4(C)[C@@](OC2=O)([C@@H]3C1)[C@H]1O[C@H]1[C@@H]1[C@@]2(C)CC[C@H](O)C(C)(C)[C@@H]2[C@H](O)C[C@]14C | <10 | 27.5 | 
7 | CC1(C)CC[C@]2(C(=O)O)CC[C@]3(C)C(=CC[C@@H]4[C@@]5(C)CC[C@H](O)C(C)(C)[C@@H]5CC[C@]43C)[C@@H]2C1 [OLEANOLIC_ACID] | <10 | 8.9 | 
8 | CC1(C)CC[C@]2(C(=O)O)CC[C@]3(C)C(=CC[C@@H]4[C@@]5(C)CC[C@H](O)C(C)(C)[C@@H]5CC[C@]43C)[C@@H]2[C@@H]1O [SIARESINOLIC ACID] | <10 | 29 | 
9 | CC1(C)CC[C@]2(C(=O)O)CC[C@]3(C)C(=CC[C@@H]4[C@@]5(C)CC[C@H](O)C(C)(C)[C@@H]5[C@H](O)C[C@]43C)[C@@H]2C1 [SUMARESINOLIC ACID] | <10 | 30.2 | 
